ChEMBL document CHEMBL1143019, “Hybrid molecules of estrone: new compounds with potential antibacterial, antifungal, and antiproliferative activities” (2007)
In brackets after ≈: the same amount, converted by molar mass.

Legend:
[1] = test system: Candida albicans; assay: Antifungal activity against Candida albicans ATCC 44859 after 24 hrs; assay type: functional; conditions: ATCC 44859, 24 h
In short: (§1)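 Modified NCCLS M27-A broth microdilution with clinical isolates subcultured on Sabouraud dextrose agar. Suspensions diluted 1:50 in RPMI 1640 to give a final inoculum of 0.5–2.5×10³ CFU/mL for yeasts or 0.5–5×10⁴ CFU/mL for molds. The RPMI had L-glutamine, no bicarbonate, and 0.165 M MOPS to pH 7.0. Twofold dilutions from 250 to 0.49. Plates held at 35 °C, humid, without agitation. MIC is the lowest concentration giving ≥80% inhibition versus drug-free control, read at 24 and 48 h.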

[2] = test system: Trichophyton benhamiae; assay: Antifungal activity against Trichophyton mentagrophytes 445 after 120 hrs; assay type: functional, Arthroderma benhamiae
In short: (§2)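 Same modified M27-A microdilution with the mold inoculum of 0.5–5×10⁴ CFU/mL. Medium was RPMI 1640 with L-glutamine, no bicarbonate, and 0.165 M MOPS at pH 7.0. Twofold dilutions from 250 to 0.49. Incubated at 35 °C in a humid atmosphere.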

[3] = test system: Mycobacterium kansasii; assay: Antimicrobial activity against Mycobacterium kansasii My 6509/96 after 7 days; assay type: functional; conditions: 168 h
In short: (§3)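 Run in Šula semisynthetic liquid medium containing bovine serum. Compounds added as DMSO solutions at final concentrations of […]. Each strain was also inoculated onto Löwenstein–Jensen medium to control inoculum sterility and growth.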

[4] = test system: Lichtheimia corymbifera; assay: Antifungal activity against Absidia corymbifera 272 after 48 hrs; assay type: functional; in short: as §1
[5] = test system: Candida tropicalis; assay: Antifungal activity against Candida tropicalis 156 after 24 hrs; assay type: functional; in short: as §1
[6] = test system: Mycobacterium kansasii; assay: Antimicrobial activity against Mycobacterium kansasii My 235/80 after 21 days; assay type: functional; conditions: 504 h; in short: as §3
[7] = test system: Pichia kudriavzevii; assay: Antifungal activity against Candida krusei E28 after 24 hrs; assay type: functional; in short: as §1
[8] = test system: Trichophyton benhamiae; assay: Antifungal activity against Trichophyton mentagrophytes 445 after 72 hrs; assay type: functional, Arthroderma benhamiae; in short: as §2
[9] = test system: Candida albicans; assay: Antifungal activity against Candida albicans ATCC 44859 after 48 hrs; assay type: functional; conditions: ATCC 44859, 48 h; in short: as §1
[10] = test system: Trichosporon beigelii; assay: Antifungal activity against Trichosporon beigelii 1188 after 48 hrs; assay type: functional; in short: as §1
[11] = test system: Mycobacterium kansasii; assay: Antimicrobial activity against Mycobacterium kansasii My 235/80 after 7 days; assay type: functional; conditions: 168 h; in short: as §3
[12] = test system: Mycobacterium kansasii; assay: Antimicrobial activity against Mycobacterium kansasii My 6509/96 after 14 days; assay type: functional; conditions: 336 h; in short: as §3
[13] = test system: Nakaseomyces glabratus; assay: Antifungal activity against Candida glabrata 20/I after 48 hrs; assay type: functional; in short: as §1
[14] = test system: Mycobacterium tuberculosis; assay: Antimicrobial activity against Mycobacterium tuberculosis My 331/88 after 14 days; assay type: functional; conditions: 336 h
[15] = test system: Pichia kudriavzevii; assay: Antifungal activity against Candida krusei E28 after 48 hrs; assay type: functional; in short: as §1
[16] = test system: Mycobacterium avium; assay: Antimicrobial activity against Mycobacterium avium My 330/88 after 14 days; assay type: functional; conditions: 336 h
[17] = test system: Mycobacterium kansasii; assay: Antimicrobial activity against Mycobacterium kansasii My 6509/96 after 21 days; assay type: functional; conditions: 504 h; in short: as §3
[18] = test system: Lichtheimia corymbifera; assay: Antifungal activity against Absidia corymbifera 272 after 24 hrs; assay type: functional; in short: as §1
[19] = test system: Aspergillus fumigatus; assay: Antifungal activity against Aspergillus fumigatus 231 after 24 hrs; assay type: functional; in short: as §1
[20] = test system: Aspergillus fumigatus; assay: Antifungal activity against Aspergillus fumigatus 231 after 48 hrs; assay type: functional; in short: as §1
[21] = test system: Trichosporon beigelii; assay: Antifungal activity against Trichosporon beigelii 1188 after 24 hrs; assay type: functional; in short: as §1
[22] = test system: Mycobacterium tuberculosis; assay: Antimicrobial activity against Mycobacterium tuberculosis My 331/88 after 21 days; assay type: functional; conditions: 504 h
[23] = test system: L929; assay: Antiproliferative activity against mouse L929 cells after 72 hrs; assay type: functional; conditions: L929, 72 h
In short: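 About 10,000 adherent cells per well in RPMI 1640 with 10% heat-inactivated FBS and penicillin/streptomycin, without HEPES. Exposed to 10 concentrations for 72 h at 37 °C in humidified 5% CO₂. Monolayers fixed with glutaraldehyde, stained 15 min with 0.05% methylene blue, and eluted with 0.33 N HCl; OD read at 630 nm. GI50 derived from dose–response curves relative to control.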

[24] = test system: HeLa; assay: Cytotoxicity against human HeLa cells after 72 hrs; assay type: functional
In short: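 About 10,000 cells per well in RPMI 1640 were preincubated 48 h without compound. The 10 test concentrations were then applied onto the monolayers and incubated 72 h at 37 °C in humidified 5% CO₂. Monolayers fixed with glutaraldehyde, stained with 0.05% methylene blue, and eluted with 0.33 N HCl; optical density measured at 630 nm.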

[25] = test system: Nakaseomyces glabratus; assay: Antifungal activity against Candida glabrata 20/I after 24 hrs; assay type: functional; in short: as §1
[26] = test system: Mycobacterium kansasii; assay: Antimicrobial activity against Mycobacterium kansasii My 235/80 after 14 days; assay type: functional; conditions: 336 h; in short: as §3
[27] = test system: Candida tropicalis; assay: Antifungal activity against Candida tropicalis 156 after 48 hrs; assay type: functional; in short: as §1
[28] = test system: K562; assay: Antiproliferative activity against human K562 cells after 72 hrs; assay type: functional; conditions: K562, 72 h
In short: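 About 10,000 suspension cells per well in RPMI 1640 with 10% heat-inactivated FBS and penicillin/streptomycin, without HEPES. Exposed to 10 concentrations for 72 h at 37 °C in humidified 5% CO₂. Wells diluted 1:50 in CASYTON and counted electronically, each result the mean of three successive counts. GI50 is where the concentration–response curve crosses 50% of control cell count.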

[29] = test system: Mycobacterium avium; assay: Antimicrobial activity against Mycobacterium avium My 330/88 after 21 days; assay type: functional; conditions: 504 h

Structure (SMILES)	MIC [1]	MIC [2]	MIC [3]	MIC [4]	MIC [5]	MIC [6]	MIC [7]	MIC [9]	MIC [10]	MIC [11]	MIC [12]	MIC [13]	MIC [14]	MIC [15]	MIC [18]	MIC [19]	MIC [20]	MIC [21]	MIC [25]	MIC [27]	also measured
Cc1ccc(-n2nnnc2SCc2ccccc2)cc1	> 250 µM	62.5 µM (≈ 17.6 µg/mL)	16 µM (≈ 4.52 µg/mL)	> 250 µM	> 250 µM	250 µM (≈ 70.6 µg/mL)	> 250 µM	> 250 µM	> 250 µM	16 µM (≈ 4.52 µg/mL)	32 µM (≈ 9.04 µg/mL)	> 250 µM	32 µM (≈ 9.04 µg/mL)	> 250 µM	> 250 µM	62.5 µM (≈ 17.6 µg/mL)	250 µM (≈ 70.6 µg/mL)	> 250 µM	> 250 µM	> 250 µM	MIC [8]: 31.3 µM (≈ 8.84 µg/mL); MIC [16]: 62.5 µM (≈ 17.6 µg/mL); MIC [17]: 250 µM (≈ 70.6 µg/mL); MIC [22]: 125 µM (≈ 35.3 µg/mL); GI50 [23]: 12.5 µg/mL (≈ 44.3 µM); CC10 [24]: 4 µg/mL (≈ 14.2 µM); CC50 ([24]; Homo sapiens, HeLa, 72 h): 19.7 µg/mL (≈ 69.8 µM); MIC [26]: 32 µM (≈ 9.04 µg/mL); GI50 [28]: 24.3 µg/mL (≈ 86.1 µM)
C[C@@H]1[C@H](O)[C@@H](C)/C=C/C=C/C=C/C=C/C=C/C=C/C=C/[C@H](O[C@@H]2O[C@H](C)[C@@H](O)[C@H](N)[C@@H]2O)C[C@@H]2O[C@](O)(C[C@@H](O)C[C@@H](O)[C@H](O)CC[C@@H](O)C[C@@H](O)CC(=O)O[C@H]1C)C[C@H](O)[C@H]2C(=O)O [AMPHOTERICIN B]	0.02 µM (≈ 0.0185 µg/mL)			2.16 µM (≈ 2 µg/mL)	0.07 µM (≈ 0.0647 µg/mL)		0.14 µM (≈ 0.129 µg/mL)	0.07 µM (≈ 0.0647 µg/mL)	2.16 µM (≈ 2 µg/mL)			0.14 µM (≈ 0.129 µg/mL)		0.14 µM (≈ 0.129 µg/mL)	1.08 µM (≈ 0.998 µg/mL)	0.27 µM (≈ 0.25 µg/mL)	0.27 µM (≈ 0.25 µg/mL)	1.08 µM (≈ 0.998 µg/mL)	0.04 µM (≈ 0.037 µg/mL)	0.07 µM (≈ 0.0647 µg/mL)	
OC(Cn1cncn1)(Cn1cncn1)c1ccc(F)cc1F [FLUCONAZOLE]	0.8 µM (≈ 0.245 µg/mL)	52.2 µM (≈ 16 µg/mL)		> 250 µM	1.6 µM (≈ 0.49 µg/mL)		52.2 µM (≈ 16 µg/mL)	1.6 µM (≈ 0.49 µg/mL)	6.5 µM (≈ 1.99 µg/mL)			52.2 µM (≈ 16 µg/mL)		104 µM (≈ 32 µg/mL)	> 250 µM	> 250 µM	> 250 µM	3.3 µM (≈ 1.01 µg/mL)	13.1 µM (≈ 4.01 µg/mL)	> 250 µM	
NNC(=O)c1ccncc1 [ISONIAZID]			4 µM (≈ 0.549 µg/mL)			> 250 µM				> 250 µM	4 µM (≈ 0.549 µg/mL)		0.5 µM (≈ 0.0686 µg/mL)								MIC [16]: > 250 µM; MIC [17]: 8 µM (≈ 1.1 µg/mL); MIC [22]: 1 µM (≈ 0.137 µg/mL); MIC [26]: > 250 µM; MIC [29]: > 250 µM
